Active and inactive are the calls of the source. The rule behind the calls is not given here.
Experiments:
Assay type in all cases: functional, organism-based
Plasmodium falciparum [1] = assay: Anti-malarial activity against intraerythrocytic ring stage culture of chloroquine-resistant Plasmodium falciparum Dd2 after 48 hrs by lactate dehydrogenase assay; conditions: Dd2, 48 h
Outline: (§1)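 Sorbitol-synchronised ring-stage parasites at 2% haematocrit and 1% parasitaemia, kept at 37 °C in 1% O2/3% CO2/96% N2, were given five-fold drug dilutions from 100 mM DMSO stocks for 48 h. Growth reference wells had no drug, and 0% wells had artemether at 100 nM. LDH was read with Malstat/APAD plus NBT/PES (1 h, dark, room temperature, A650). IC50 came from log dose–response curves of mean growth, n ≥ 6.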

Plasmodium falciparum [2] = assay: Anti-malarial activity against intraerythrocytic ring stage culture of chloroquine-sensitive Plasmodium falciparum 3D7 after 48 hrs by lactate dehydrogenase assay; conditions: 3D7, 48 h; outline: as §1
Plasmodium falciparum [3] = assay: Anti-malarial activity against Plasmodium falciparum trophozoites assessed as induction of morphological changes at 5 uM

## COC[C@@H]1Cc2c(n(C)c3ccccc23)[C@H]2CCCC(=O)N12
Plasmodium falciparum [1]
  IC50: 30 µM

## CCCOC[C@H]1Cc2c(n(Cc3ccccc3)c3ccccc23)[C@@H]2CCCC(=O)N12
Plasmodium falciparum [1]
  IC50: 2.8 µM

## C=CCOC[C@@H]1Cc2c(n(CC=C)c3ccccc23)[C@H]2CCCC(=O)N12
Plasmodium falciparum [1]
  IC50: 16 µM

## C=C[C@H]1CC(=O)N2[C@@H](COCc3ccccc3)Cc3c(n(Cc4ccccc4)c4ccccc34)[C@@H]2C1
Plasmodium falciparum [1]
  IC50: 13 µM

## COC[C@@H]1Cc2c(n(Cc3ccccc3)c3ccccc23)[C@H]2CCCC(=O)N12
Plasmodium falciparum [1]
  IC50: 32 µM

## COC[C@H]1Cc2c(n(Cc3ccccc3)c3ccccc23)[C@@H]2CCCC(=O)N12
Plasmodium falciparum [1]
  IC50: 1.3 µM
Plasmodium falciparum [2]
  IC50: 2.3 µM

## O=C1CCC[C@H]2c3c(c4ccccc4n3Cc3ccccc3)C[C@H](COCC3CCCCC3)N12
Plasmodium falciparum [1]
  IC50: 19 µM

## C=CCOC[C@H]1Cc2c(n(CC3CCCCC3)c3ccccc23)[C@@H]2CCCC(=O)N12
Plasmodium falciparum [1]
  IC50: 9 µM

## C=CCOC[C@H]1Cc2c(n(Cc3ccncc3)c3ccccc23)[C@@H]2CCCC(=O)N12
Plasmodium falciparum [1]
  IC50: 2.1 µM

## O=C1CCC[C@@H]2c3[nH]c4ccccc4c3C[C@@H](CO)N12
Plasmodium falciparum [1]
  IC50: 71 µM

## O=C1CCC[C@H]2c3c(c4ccccc4n3Cc3ccccc3)C[C@H](CO)N12
Plasmodium falciparum [1]
  IC50: 5 µM

## COC[C@H]1Cc2c(n(C)c3ccccc23)[C@@H]2CCCC(=O)N12
Plasmodium falciparum [1]
  IC50: 29 µM
Plasmodium falciparum [2]
  IC50: 41 µM

## C=C[C@@H]1CC(=O)N2[C@H](COCc3ccccc3)Cc3c(n(Cc4ccccc4)c4ccccc34)[C@H]2C1
Plasmodium falciparum [1]
  IC50: 20 µM

## C=CCOC[C@H]1Cc2c(n(Cc3ccccc3)c3ccccc23)[C@@H]2C[C@@H](C=C)CC(=O)N12
Plasmodium falciparum [1]
  IC50: 1.1 µM
Plasmodium falciparum [3]
  Activity: Active

## C=CCOC[C@@H]1Cc2c(n(Cc3ccccc3)c3ccccc23)[C@H]2CCCC(=O)N12
Plasmodium falciparum [1]
  IC50: 35 µM

## O=C1CCC[C@@H]2c3c(c4ccccc4n3Cc3ccccc3)C[C@@H](COCc3ccccc3)N12
Plasmodium falciparum [1]
  IC50: 12 µM

## C=CCOC[C@H]1Cc2c(n(CC=C)c3ccccc23)[C@@H]2CCCC(=O)N12
Plasmodium falciparum [1]
  IC50: 13 µM

## C=CCOC[C@H]1Cc2c(n(Cc3ccccc3)c3ccccc23)[C@@H]2CC=CC(=O)N12
Plasmodium falciparum [1]
  IC50: 1.7 µM

## C=CCOC[C@H]1Cc2c(n(CC3CCC3)c3ccccc23)[C@@H]2CCCC(=O)N12
Plasmodium falciparum [1]
  IC50: 7 µM

## O=C1CCC[C@H]2c3c(c4ccccc4n3Cc3ccccc3)C[C@H](COCc3ccccc3)N12
Plasmodium falciparum [1]
  IC50: 3.5 µM
Plasmodium falciparum [3]
  Activity: Active

## COC[C@H]1Cc2c(n(Cc3ccccc3)c3ccccc23)[C@@H]2CCCCN12
Plasmodium falciparum [1]
  IC50: 3.3 µM

## C=CCOC[C@H]1Cc2c(n(Cc3ccccc3)c3ccccc23)[C@@H]2CCCCN12
Plasmodium falciparum [1]
  IC50: 1.5 µM

## O=C1C=CC[C@H]2c3c(c4ccccc4n3Cc3ccccc3)C[C@H](COCc3ccccc3)N12
Plasmodium falciparum [1]
  IC50: 3.6 µM

## C=CCOC[C@H]1Cc2c(n(Cc3ccccc3)c3ccccc23)[C@@H]2CCCC(=O)N12
Plasmodium falciparum [1]
  IC50: 1.3 µM
Plasmodium falciparum [2]
  IC50: 1.7 µM

## C=CCn1c2c(c3ccccc31)C[C@H](CO)N1C(=O)CCC[C@@H]21
Plasmodium falciparum [1]
  IC50: 41 µM

## O=C1CCC[C@H]2c3[nH]c4ccccc4c3C[C@H](CO)N12
Plasmodium falciparum [1]
  IC50: 56 µM

Source: ChEMBL document CHEMBL1949634, “Synthesis and evaluation of a novel series of indoloisoquinolines as small molecule anti-malarial leads” (Bioorg Med Chem Lett, 2012)
